We go through seven molecules from ChEMBL document CHEMBL4020820, “Insights into the Impact of a Membrane-Anchoring Moiety on the Biological Activities of Bivalent Compounds As Potential Neuroprotectants for Alzheimer's Disease” (J Med Chem, 2018).

For series [1], the system named is Brain. The series is described as follows: Effect on oxidative phosphorylation efficiency in C57BL/6 mouse brain mitochondria assessed as respiratory control ratio at 3.3 uM using succinate as substrate (reference value: 2.3 +/- 0.2). It counts as ADME.
Series [2] has as its system Lipid bilayer. The series is described as follows: Binding affinity to DPPC membrane assessed as change in enthalpy by differential scanning calorimetry (reference value: 8.7 kcal/mol). The essentials: (§1)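 Multilamellar DPPC vesicles (2 mg lipid) with compound at various lipid:compound molar ratios (40:1 up to 5:1) in 100 mM NaCl, 25 mM Hepes pH 7.4, made by vortexing at 55 °C. Samples degassed 10 min, buffer as reference. DSC scans 10–60 °C at 60 °C/h. Traces normalized to DPPC content. Onset (Tc), completion temperature and enthalpy taken from thermograms.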
In general terms: DSC measures the heat that a sample takes up or gives off during a temperature scan.

Series [3] deals with Brain. The series is described as follows: Effect on oxidative phosphorylation efficiency in C57BL/6 mouse brain mitochondria assessed as ADP/O ratio at 3.3 uM using succinate as substrate (reference value: 1.3 +/- 0.2). It counts as ADME.
The test system of series [4] is Lipid bilayer. The series is described as follows: Binding affinity to DPPC membrane assessed as appearance of disordered membrane structure at […] at 25 degC by WAXD analysis. Conditions: in the assay text read “SAXD analysis” for “WAXD analysis”. The gist of the method:
(§2)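 DPPC (2 mg) with compound at 10:1 lipid:compound molar ratio, hydrated in 100 mM NaCl, 25 mM Hepes pH 7.4, vortexed at 55 °C to form multilamellar vesicles. Small- and wide-angle X-ray diffraction at 25 and 50 °C; 10 min equilibration, 10 min exposure; d-spacings and chain packing read from reflections.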

The subject of series [5] is Lipid bilayer. The series is described as follows: Binding affinity to DPPC membrane assessed as shift in onset of transition temperature at 40:1 […] molar ratio by differential scanning calorimetry. The gist of the method:
as §1

Series [6] relates to Lipid bilayer. The series is described as follows: Binding affinity to DPPC membrane assessed as phase separation in membrane structure at […] at 50 degC by SAXD analysis. The gist of the method:
as §2

A short description of series [7]: Neuroprotective activity against tetracycline removal-induced cytotoxicity in human MC65 cells assessed as increase in cell viability after 72 hrs by MTT assay. It counts as functional, cell-based. Conditions: MC65, 72 h. The essentials:
(§3)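 MC65 cells kept in DMEM/10% FBS with 1 µg/mL tetracycline and G418. Cells washed twice with PBS, seeded in Opti-MEM at 4×10^4/well without tetracycline, given compound (0.3 µM, alone or in combination), 72 h at 37 °C. MTT added for 4 h, formazan dissolved in DMSO, A570 read. Viability as % of +TC controls; six replicates, ≥3 independent runs.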
(In general: Tetrazolium assays rely on reduction of a dye to a coloured formazan, in cell work by metabolically active cells.)

For series [8], the system named is Brain. Description: Effect on oxidative phosphorylation efficiency in C57BL/6 mouse brain mitochondria assessed as respiratory control ratio using glutamate at 3.3 uM (reference value: 3.8 +/- 0.5). It counts as ADME.
The test system of series [9] is Brain. Description: Effect on oxidative phosphorylation efficiency in C57BL/6 mouse brain mitochondria assessed as ADP/O ratio at 3.3 uM using glutamate (reference value: 2.3 +/- 0.3). It counts as ADME.
The subject of series [10] is Lipid bilayer. Description: Binding affinity to DPPC membrane assessed as appearance of disordered membrane structure at […] at 25 degC by SAXD analysis. The essentials:
as §2

Series [11] concerns Lipid bilayer. Description: Binding affinity to DPPC membrane assessed as increase in membrane thickness at […] at 50 degC by SAXD analysis. The gist of the method:
as §2

Series [12] relates to Lipid bilayer. The series is described as follows: Binding affinity to DPPC membrane assessed as phase transition completion temperature at 5:1 […] molar ratio by differential scanning calorimetry (reference value: 43.1 degC). The gist of the method:
as §1

Series [13] relates to Brain. Description: Effect on oxidative phosphorylation efficiency in C57BL/6 mouse brain mitochondria assessed as change in state 4 respiratory rate of succinate at 3.3 uM. It counts as ADME.
Series [14] deals with N2a. The series is described as follows: Neuroprotective activity in mouse N2A cells assessed as increase in neurite outgrowth at 0.3 uM after 48 hrs by fluorescent microscopic method. It counts as functional, cell-based. The gist of the method:
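N2a cells seeded at 1×10^4/well in MEM with 0.5% FBS plus compound (0.3 µM) for 48 h. Neurite outgrowth stain, then fluorescence imaging at 10× (20 images per well). Average neurite length quantified; mean ± SEM, n=3.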

Series [15] can be described thus: Effect on electron transport chain mitochondrial complex-2 activity in C57BL/6 mouse brain mitochondria assessed as change in rate of oxidation of DCPIP at 3.3 uM using succinate as substrate in presence of decylubiquinone by spectrophotometry. Format: ADME. The essentials: (§4)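 Frozen-thawed C57BL/6 mouse brain mitochondria solubilized in 5% cholate (pH 7.2), diluted in KME buffer (100 mM KCl, 50 mM MOPS, 1 mM EGTA), treated with compound at 3.3 µM. Complex I: NADH consumption at 340 nm with 100 µM antimycin A, 1 mM decylubiquinone, 150 µM NADH, 40 µg/mL protein, ± 7.5 µM rotenone. Complex IV taken after background subtraction. Mean ± SEM, n=4.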

In series [16] the test system is Brain. The series is described as follows: Effect on oxidative phosphorylation efficiency in C57BL/6 mouse brain mitochondria assessed as change in state 3 respiratory rate of succinate at 3.3 uM. It counts as ADME.
Series [17] has as its system Brain. The series is described as follows: Effect on oxidative phosphorylation efficiency in C57BL/6 mouse brain mitochondria assessed as change in state 3 respiratory rate of glutamate at 3.3 uM relative to control. Format: ADME.
The nature of series [18]: Effect on electron transport chain mitochondrial complex-4 activity in C57BL/6 mouse brain mitochondria assessed as change in first-order rate of consumption of reduced cytochrome C at 3.3 uM measured over 7.5 mins by spectrophotometry. Conditions: 0.125 h. It counts as ADME. The gist of the method:
as §4

Series [19] concerns Brain. Description: Effect on oxidative phosphorylation efficiency in C57BL/6 mouse brain mitochondria assessed as decrease in ADP-stimulated respiratory rate of glutamate at 3.3 uM. It counts as ADME.
Series [20] can be described thus: Effect on electron transport chain mitochondrial complex-3 activity in C57BL/6 mouse brain mitochondria assessed as change in initial rate of reduction of cytochrome C at 3.3 uM in presence of decylubiquinone by spectrophotometry. It counts as ADME. The gist of the method:
as §4

Series [21] can be described thus: Effect on electron transport chain mitochondrial complex-1 activity in C57BL/6 mouse brain mitochondria assessed as change in rate of NADH consumption at 3.3 uM in presence of antimycin A/decylubiquinone by spectrophotometry. It counts as ADME. The essentials: as §4
Series [22] relates to Cortical neurone. Description: Neuroprotective activity in E17 rat primary cortical neurons assessed as increase in neurite outgrowth after 4 days by DAPI-staining based assay. It counts as functional, cell-based. The gist of the method: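 Rat E17 cortical neurons on poly-D-lysine coverslips (2×10^4/well) in neurobasal/B27/Glutamax, treated with DMSO or compound from DIV1. Fixed at DIV5 in 4% PFA; neurites immunostained for beta III tubulin, nuclei with DAPI.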

The subject of series [23] is MC65. Description: Neuroprotective activity against tetracycline removal-induced cytotoxicity in human MC65 cells assessed as increase in cell viability at 0.3 uM after 72 hrs by MTT assay. It counts as functional, cell-based. The gist of the method: as §3

The source made the active and inactive calls. The rule behind the calls is not given here.

For `COc1cc(/C=C/C(=O)/C(Cc2cn(CCNC(=O)COCC(=O)NCCCCO[C@H]3CC[C@@]4(C)C(=CC[C@H]5[C@@H]6CC[C@H]([C@H](C)CCCC(C)C)[C@@]6(C)CC[C@@H]54)C3)nn2)=C(O)/C=C/c2ccc(O)c(OC)c2)ccc1O`, the Ratio in [1] was 2.4; in series [3], 1.2; in series [8], 4.4; in series [9], 2.4. In addition, in [2], the deltaH lay in the range of 3 to 5 kcal/mol. Besides, the outcome in series [4], in series [5], in series [6] and in series [10] was Active. Moreover, the EC50 in [7] was found to be 296 nM.

For `COc1cc(/C=C/C(=O)/C(Cc2cn(CCCCCCNC(=O)COCC(=O)NCCCCO[C@H]3CC[C@@]4(C)C(=CC[C@H]5[C@@H]6CC[C@H]([C@H](C)CCCC(C)C)[C@@]6(C)CC[C@@H]54)C3)nn2)=C(O)/C=C/c2ccc(O)c(OC)c2)ccc1O`, in [7], the EC50 turned out to be 1850 nM.

Take `COc1cc(/C=C/C(=O)/C(Cc2cn(CCNC(=O)COCC(=O)NCCCCN[C@H]3CC[C@@]4(C)C(=CC[C@H]5[C@@H]6CC[C@H]([C@H](C)CCCC(C)C)[C@@]6(C)CC[C@@H]54)C3)nn2)=C(O)/C=C/c2ccc(O)c(OC)c2)ccc1O`: the Ratio amounted to 2.6 in series [1], 1.1 in series [3], 3.9 in series [8] and 2.4 in [9]. The deltaH in series [2] fell in the range of 3 to 5 kcal/mol. Further, the outcome in series [11], in series [4], in series [5] and in series [10] was Active. Moreover, in [7], the EC50 came out at 56.5 nM. The T in series [12] worked out at 42.4 °C.

For the molecule `COc1cc(/C=C/C(=O)/C(Cc2cn(CCNC(=O)COCC(=O)NCCCCO[C@H]3CC[C@@]4(C)C(=CC[C@H]5[C@@H]6C[C@@H]7O[C@]8(CC[C@@H](C)CO8)[C@@H](C)[C@@H]7[C@@]6(C)CC[C@@H]54)C3)nn2)=C(O)/C=C/c2ccc(O)c(OC)c2)ccc1O`, the Activity entry was “Non-Toxic” in series [13]; “Not Active” in series [15]; “Non-Toxic” in [16]; 11.5% in [17]; “Not Active” in series [18]; “Toxic” in series [19]. For the same molecule, the Activity entry in series [20] and in series [21] was “Not Active” each time. Also, the Ratio in series [1] came out at 2.1; in [3], 1.1; in series [8] it was 3.9; in series [9], 2.3. Further, the deltaH in [2] fell in the range of 3 to 5 kcal/mol. In addition, the outcome in series [14], in series [4], in [5], in series [6], in [22] and in series [10] was Active. For the same molecule, the EC50 in series [7] worked out at 8.3 nM. Besides, the T in [12] stood at 42.4 °C.

On to `COc1cc(/C=C/C(=O)/C(Cc2cn(CCCCCCNC(=O)COCC(=O)NCCCCO[C@H]3CC[C@@]4(C)C(=CC[C@H]5[C@@H]6C[C@@H]7O[C@]8(CC[C@@H](C)CO8)[C@@H](C)[C@@H]7[C@@]6(C)CC[C@@H]54)C3)nn2)=C(O)/C=C/c2ccc(O)c(OC)c2)ccc1O`, for which the result in series [14] and in series [22] was Active. For the same molecule, in series [7], the EC50 amounted to 30.3 nM.

As to `CCCCNC(=O)COCC(=O)NCCn1cc(C/C(C(=O)/C=C/c2ccc(O)c(OC)c2)=C(O)\C=C\c2ccc(O)c(OC)c2)nn1`, the Ratio in [1] amounted to 1.2. Besides, the result in series [14] and in [23] was inactive.

Regarding `COc1cc(/C=C/C(=O)/C(Cc2cn(CCCCCCNC(=O)COCC(=O)NCCCCN[C@H]3CC[C@@]4(C)C(=CC[C@H]5[C@@H]6CC[C@H]([C@H](C)CCCC(C)C)[C@@]6(C)CC[C@@H]54)C3)nn2)=C(O)/C=C/c2ccc(O)c(OC)c2)ccc1O`, in [7], the EC50 stood at 212 nM.

By EC50 is commonly meant the concentration at which the effect is half-maximal.
